This is a sample that favours compounds with a hit; in the whole collection about 6.1% have one here.
Yeast life ext: yeast lifespan extension. S. cerevisiae growth with nicotinamide, OD615; deaD strain in restrictive glucose medium. inhibition of the nicotinamide effect, % at 10 µM. hit rate 0.68% among 130,000;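 active = inhibition above a set limit, placed 3 SD over the median of all compounds, cut at about 26% in these data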
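Test system: DeaD-strain S. cerevisiae / Buffer or medium: restrictive glucose medium / Also added: nicotinamide 1.5 mM / Doses: one concentration, 10 µM, DMSO 0.25% / Schedule: 48 h at 30 °C / Signal: OD615 measurement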
Measles CPE: protection of cells from measles virus; protection (pct of control), % at 4 µM; Measles virus-infected cells, CPE protection, absorbance; hit rate 1.5% among 140,000; in the data active = protection mostly above about 24%, no sharp cut-off; inactive = mostly below about 26%
WT yeast gro inh: growth inhibition of WT yeast, mitochondrial fusion screen. mitochondrial fusion phenotypic screen, WT strain. inhibition, % at 10 µM. hit rate 2.1% among 190,000. AID 1362; in the data active = inhibition above about 58%; tested in S. cerevisiae
BB579 growth dn: chemicals that inhibit yeast BB579 growth in restrictive medium (lifespan-shortening candidates); S. cerevisiae BB579 growth, OD615, 48 h; inhibition, % at 10 µM; hit rate 0.51% among 140,000;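 active = inhibition above a set limit, 3 SD over the mean compound inhibition, cut at about 44% in these data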
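Material: Saccharomyces cerevisiae DeaD strain BB579, replicative lifespan model yeast; buffer or medium: CSMM-D restrictive synthetic medium containing dextrose (glucose); compound: 10 µM single dose, DMSO 0.25%; timing: 48 h compound exposure at 30 °C after 4 h preincubation; signal: turbidity as optical density at 615 nm; benchmarks: positive control amphotericin B 10 µg/mL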
hDAT+cocaine: changed human dopamine transporter uptake under cocaine IC80 | Q01959 | LLC-PK1 hDAT cells, [14C]-dopamine uptake with cocaine IC80; actives deviate in either direction | B-score at 10 µM | hit rate 1.3% among 110,000 | AID 449768;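 active = Z score or B-score, a plate-position-corrected score, falls beyond the plate's 99.7% confidence bounds, in either direction; inactive = both scores lie inside the 99.7% bounds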
Target sequence (Q01959 whole entry, looked up): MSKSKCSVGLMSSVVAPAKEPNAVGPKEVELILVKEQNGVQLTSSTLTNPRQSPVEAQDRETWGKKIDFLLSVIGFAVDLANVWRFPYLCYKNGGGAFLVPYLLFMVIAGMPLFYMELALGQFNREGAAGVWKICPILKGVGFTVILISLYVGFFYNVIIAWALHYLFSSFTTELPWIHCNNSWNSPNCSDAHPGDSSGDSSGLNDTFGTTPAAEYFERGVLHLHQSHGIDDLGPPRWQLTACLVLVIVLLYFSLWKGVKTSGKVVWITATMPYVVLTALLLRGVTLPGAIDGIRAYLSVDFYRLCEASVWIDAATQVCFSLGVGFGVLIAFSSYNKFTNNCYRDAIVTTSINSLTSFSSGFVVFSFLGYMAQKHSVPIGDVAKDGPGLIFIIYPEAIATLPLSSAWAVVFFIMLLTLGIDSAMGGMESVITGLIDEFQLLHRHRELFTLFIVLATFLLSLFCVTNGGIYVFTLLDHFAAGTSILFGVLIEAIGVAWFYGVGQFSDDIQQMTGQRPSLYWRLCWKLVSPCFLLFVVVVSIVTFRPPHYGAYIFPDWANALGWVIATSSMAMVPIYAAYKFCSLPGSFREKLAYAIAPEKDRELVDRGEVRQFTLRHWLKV
RAM network inh: inhibitors of the yeast RAM network. S. cerevisiae dse1pr::URA3 reporter, 5-FOA growth OD615, 2 d; analog-sensitive cbk1-as2 kinase mutant strain. inhibition, % at 50 µM. hit rate 1.8% among 190,000. AID 868;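 active = inhibition above a set limit, 3 SD over mean compound inhibition, cut at about 8.4% in these data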;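 also: inhibition rescues growth on 5-FOA so higher OD means more RAM inhibition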
Large screens that a line does not name were inactive.

COc1cccc(C(=O)OCC(=O)c2c[nH]c3ccccc23)c1O	none (no result: Yeast life ext, Measles CPE, BB579 growth dn, hDAT+cocaine)
Cc1ccc(C(=O)N2CCN(c3ccccc3F)CC2)cc1S(=O)(=O)N1CCOCC1	none (no result: Yeast life ext, Measles CPE, BB579 growth dn, hDAT+cocaine)
CCCC1=C/C(=C/c2ccc(-c3ccccc3OC)o2)C(=O)O1	none (no result: hDAT+cocaine)
Cc1nc(CNS(=O)(=O)c2ccc3ccccc3c2)cs1	none
COc1ccc2nc(NC(=O)C3CCN(S(=O)(=O)c4cnc[nH]4)CC3)sc2c1	hDAT+cocaine 1.97
CC1(C)CC(=O)c2sc(NS(C)(=O)=O)nc2C1	Yeast life ext 97
Cc1ccccc1C(=O)Nc1cc(S(=O)(=O)N2CCCCC2)ccc1N1CCN(C)CC1	Measles CPE 33.1 (no result: hDAT+cocaine)
Cc1cc(C(=O)CN2C(=O)NC3(CCCc4sccc43)C2=O)c(C)n1-c1ccc(Cl)cc1 (stereo unspecified)	Measles CPE 39 (no result: hDAT+cocaine)
O=S(=O)(NCCSc1ccc(Cl)cc1)c1ccc2c(c1)OCCO2	none
O=C(NCc1cccnc1)C(=O)NCC(c1ccco1)N1CCN(c2ccc(F)cc2)CC1 (stereo unspecified)	none (no result: hDAT+cocaine)
Cn1c(NNC(=O)C(c2ccccc2)c2ccccc2)cc(=O)n(C)c1=O	none (no result: Yeast life ext, Measles CPE, BB579 growth dn, hDAT+cocaine)
c1ccc(-c2nnc(CSc3nc4ccccc4[nH]3)o2)cc1	Measles CPE 33.4
COc1ccccc1COC(=O)Nc1c(C)nn(C)c1Cl	none
CCOC(=O)c1c(NC(=O)c2cccs2)sc(CC)c1-c1cccs1	RAM network inh 10.1
S=C(NCCc1ccccc1)NN=C1CCCCCC1	WT yeast gro inh 65.7 (no result: Yeast life ext, Measles CPE, BB579 growth dn, hDAT+cocaine)
COc1cccc(C(C(=O)Nc2ccc(F)cc2)N(C(=O)Cn2nnc3ccccc32)C2CC2)c1 (stereo unspecified)	none
CCC(C)(C)n1nnnc1C(c1cc2cc(C)cc(C)c2[nH]c1=O)N1CCCC1 (stereo unspecified)	none
CN(C)c1ccc(/C=C/c2ccc3ccccc3[n+]2C)cc1	BB579 growth dn 66 (no result: hDAT+cocaine)
Cc1ccccc1CSCCNC(=S)Nc1ccccc1	WT yeast gro inh 70.9 (no result: Yeast life ext, Measles CPE, BB579 growth dn, hDAT+cocaine)
CCCCSc1nc(O)c(C2OC(=O)c3c2ccc(OC)c3OC)c(=O)n1C (stereo unspecified)	Yeast life ext 61
COc1cccc(/C=c2\sc3nc(-c4cccs4)nn3c2=O)c1OC	none (no result: WT yeast gro inh, hDAT+cocaine)
CCOC(=O)c1c(NC(=O)c2ccccc2)sc2c(O)c(CN(CC)CC)ccc12	hDAT+cocaine 2.4
COc1ccc(CCNC(=S)Nc2cccc3ccccc23)cc1	WT yeast gro inh 68.0 (no result: hDAT+cocaine)
Cc1ccc2nc(SC(C)C(=O)N3CCOCC3)[nH]c2c1 (stereo unspecified)	none (no result: Yeast life ext, Measles CPE, BB579 growth dn, hDAT+cocaine)
Cc1ccc(NC(=O)CSc2nn(-c3ccc(Cl)cc3)c(=S)s2)cc1S(=O)(=O)N(C)C	RAM network inh 11.2 (no result: hDAT+cocaine)
CN1CCC(=NNC(=O)C(=O)NC2CCCC2)CC1	Measles CPE 56.0 (no result: hDAT+cocaine)
CCCCOC(=O)C1=C(C)Nc2nnnn2C1c1ccc(OC)c(OC)c1OC (stereo unspecified)	Measles CPE 45.7
COc1ccccc1C(=O)Nc1ccc2c(c1)nc(CN1CCCCC1)n2C	none (no result: Yeast life ext, Measles CPE, BB579 growth dn, hDAT+cocaine)
CCN(C(=O)CSc1ncnc2sc(C)c(C)c12)C1CCS(=O)(=O)C1 (stereo unspecified)	none (no result: Yeast life ext, Measles CPE, BB579 growth dn, hDAT+cocaine)

Bioassay records as filed in PubChem BioAssay.
